1 compound from ChEMBL document CHEMBL2163197, “Synthesis and antimitotic and tubulin interaction profiles of novel pinacol derivatives of podophyllotoxins” (2012) can be followed below.

Active and inactive are the calls of the source. The rule behind the calls is not given here.

Experiment [1] is filed under the species Bos taurus. The experiment is described as follows: Displacement of MTC from bovine brain tubulin colchicine binding site at 20 uM by fluorometric assay. The procedure, abridged: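 Calf brain tubulin 10 μM with 10 μM MTC in 10 mM sodium phosphate, 0.1 mM GTP, pH 7.0, with 20 μM ligand. Excitation at 350 nm. Fluorescence emission spectra recorded and the decrease relative to tubulin-bound MTC taken as displacement from the colchicine site.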

Experiment [2] is filed under the species Bos taurus. The experiment can be described thus: Inhibition of bovine brain tubulin polymerization at 1 uM after 30 mins by spectrophotometric analysis.
Experiment [3] relates to A549. The experiment can be described thus: Antimitotic activity in human A549 cells assessed as induction of microtubule depolymerization at 0.05 to 100 uM after 20 hrs by Hoechst 33342 staining-based fluorescence microscopy. It counts as functional, cell-based. The procedure, abridged:
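A-549 lung carcinoma cells plated at 150 000 cells/ml on coverslips, cultured overnight, then exposed to ligands or DMSO vehicle (residual DMSO <0.5%). Cells permeabilised with Triton X100, fixed in 3.7% formaldehyde, stained with DM1A anti-α-tubulin and FITC secondary, chromatin stained with 1 μg/mL Hoechst 33342. Examined by epifluorescence microscopy. Methods state 24 h exposure; legend states 20 h.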

Experiment [4] deals with A549. The experiment can be described thus: Cell cycle arrest in human A549 cells assessed as accumulation at G2/M phase at 0.001 to 100 uM after 20 hrs by propidium iodide staining-based flow cytometry. It counts as functional. The procedure, abridged: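 A-549 cells (180 000 per mL) incubated 20 h with ligands from 1 nM to 100 μM, with untreated and DMSO vehicle controls. Cells fixed in 70% ethanol, RNase-treated and stained with propidium iodide. DNA content read by flow cytometry to give percent of cells in each cycle phase. Lowest concentration giving G2/M arrest recorded.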
On the technique in general: Flow cytometry measures light scatter and fluorescence of single cells or particles in a stream.

The subject of experiment [5] is A549. The experiment can be described thus: Growth inhibition of human A549 cells after 72 hrs by SRB assay. It counts as functional. To be noted: A549, 72 h. The procedure, abridged: (§1)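 Cell lines kept in RPMI with 10% FCS, 2 mM L-glutamine, penicillin/streptomycin at 37 °C, 5% CO2. Exposure 72 h to 10 concentrations from 10 to 0.0026 μg/mL. Cells fixed in 1% glutaraldehyde, stained with 0.4% SRB for 30 min, dye extracted in 10 mM Trizma base, absorbance read at 490 nm. GI50 from triplicate dose-response cultures by NCI algorithm; mean ± SD of three independent experiments.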

A further experiment has as its system HT-29. The experiment can be described thus: Growth inhibition of human HT-29 cells after 72 hrs by SRB assay. It counts as functional. To be noted: HT-29, 72 h. The procedure, abridged:
as §1

Another experiment has as its system SK-BR-3. The experiment is described as follows: Growth inhibition of human SKBR3 cells after 72 hrs by SRB assay. It counts as functional. To be noted: SK-BR-3, 72 h. A digest of the protocol:
as §1

In general, inhibition refers to the change of the read-out against control, counted positive when it falls. High values mean a response far below the control, low ones a response near the control. As usually defined, the GI50 is the concentration giving 50% growth inhibition. Read a high GI50 as less potent growth inhibition. Turning to `COc1cc([C@@H]2c3cc4c(cc3[C@H](C(C)C)[C@H]3COC(=O)[C@@H]23)OCO4)cc(OC)c1OC`, the Activity in the experiment listed under Bos taurus [1] is 35%; in the experiment on A549 [4], over 70%. This compound also showed an inhibition in the experiment filed under Bos taurus [2] of 84.5%. Moreover, the outcome with A549 [3] was Active. Also, the results for the GI50 in the experiment with A549 [5], in the experiment on HT-29 and in the experiment with SK-BR-3 were 79.5 nM, 83.1 nM and 84.1 nM, respectively.
